Measurements from ChEMBL document CHEMBL4406821, “Novel dual inhibitors targeting CDK4 and VEGFR2 synergistically suppressed cancer progression and angiogenesis” (Eur J Med Chem, 2019).
Activity calls are given as the source filed them. No cut-off for these calls is given here.

Key:
MDA-MB-231 = assay: Induction of cell cycle arrest in human MDA-MB-231 cells assessed as accumulation in G2/M phase at 40 nM incubated for 36 hrs by propidium iodide staining based flow cytometry; assay type: functional
Procedure, shortened: (§1)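 Cells were treated with graded concentrations for 36 h, then fixed overnight in 70% ice-cold ethanol at 4°C and resuspended in PBS. Staining used 50 µg/ml PI plus 5 µg/ml RNase at 37°C for 30 min. DNA content was analysed by FACS to give G0/G1, S and G2/M fractions.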

T47D = assay: Inhibition of colony formation in human T47D cells at 20 to 40 nM incubated for 5 days by crystal violet staining based light microscopy; assay type: functional, cell-based
Procedure, shortened: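 MDA-MB-231, T-47D, SiHa and HeLa cells seeded at 4×10^3/well and cultured with varying concentrations of drug or vehicle for 5 days. Fixed in 20% methanol, stained with 0.5% crystal violet, photographed under light microscopy. DMEM (T-47D) with 10% FBS, 37°C, 5% CO2.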

HeLa = assay: Induction of cell cycle arrest in human HeLa cells assessed as accumulation in G2/M phase at 40 to 80 nM incubated for 36 hrs by propidium iodide staining based flow cytometry; assay type: functional; procedure, shortened: as §1
SiHa = assay: Induction of apoptosis in human SiHa cells assessed as increase in early apoptotic cells at 20 to 40 nM incubated for 48 hrs by annexin V FITC and propidium iodide staining based flow cytometry; assay type: functional, cell-based
Procedure, shortened: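 Annexin V-FITC/PI double staining with flow-cytometric readout. MDA-MB-231, T-47D, SiHa and HeLa cells were treated with graded concentrations for 48 h. MDA-MB-231 and T-47D were grown in DMEM and SiHa in 1640 medium, each with 10% FBS and 1% penicillin/streptomycin at 37°C under 5% CO2. Early- and late-stage apoptotic fractions were scored.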

[1] = target: Protein-tyrosine kinase 6 (Homo sapiens) (UniProt Q13882); assay: Inhibition of recombinant full length human BRK at 1 uM using poly(Glu, Tyr) 4:1 as substrate incubated for 40 mins in presence of [gamma-33P]-ATP by scintillation counting method relative to control
Procedure, shortened: (§2)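 Kinase panel profiling at 1 μM performed by Eurofins KinaseProfiler; percent inhibition reported as mean of two independent experiments.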

[2] = target: Calcium/calmodulin-dependent protein kinase type 1 (Homo sapiens) (UniProt Q14012); assay: Inhibition of recombinant human CAMKIalpha (2 to end residues) at 1 uM using […] as substrate incubated for 40 mins in presence of [gamma-33P]-ATP by scintillation counting method relative to control
Procedure, shortened: (§3)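 Tested at a single 1 uM in an outsourced commercial kinase-profiling panel, read as percent inhibition. Each value is the mean of two independent experiments.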

[3] = target: Serine/threonine-protein kinase Chk2 (Homo sapiens) (UniProt O96017); assay: Inhibition of recombinant human CHK2 (5 to end residues) at 1 uM using KKKVSRSGLYRSP as substrate incubated for 40 mins in presence of [gamma-33P]-ATP by scintillation counting method relative to control; procedure, shortened: as §2
[4] = target: G protein-coupled receptor kinase 3 (Homo sapiens) (UniProt P35626); assay: Inhibition of recombinant human full length GRK3 at 1 uM using casein as substrate incubated for 40 mins in presence of [gamma-33P]-ATP by scintillation counting method relative to control
[5] = target: Mitogen-activated protein kinase kinase kinase 3 (Homo sapiens) (UniProt Q99759); assay: Inhibition of recombinant human full length MEKK3 at 1 uM using myelin basic protein as substrate incubated for 40 mins in presence of [gamma-33P]-ATP by scintillation counting method relative to control
[6] = target: Ribosomal protein S6 kinase beta-1 (Homo sapiens) (UniProt P23443); assay: Inhibition of recombinant human p70S6K (1 to 421 residues) at 1 uM using KKRNRTLTV as substrate incubated for 40 mins in presence of [gamma-33P]-ATP by scintillation counting method relative to control
[7] = target: RAC-beta serine/threonine-protein kinase (Homo sapiens) (UniProt P31751); assay: Inhibition of recombinant human PKBbeta (120 to end residues) at 1 uM using GRPRTSSFAEGKK as substrate incubated for 40 mins in presence of [gamma-33P]-ATP by scintillation counting method relative to control; procedure, shortened: as §3
[8] = target: Serine/threonine-protein kinase PRP4 homolog (Homo sapiens) (UniProt Q13523); assay: Inhibition of recombinant human PRP4 (663 to end residues) at 1 uM using casein as substrate incubated for 40 mins in presence of [gamma-33P]-ATP by scintillation counting method relative to control
[9] = target: Ribosomal protein S6 kinase alpha-1 (Homo sapiens) (UniProt Q15418); assay: Inhibition of recombinant human full length RSK1 at 1 uM using KKKNRTLSVA as substrate incubated for 40 mins in presence of [gamma-33P]-ATP by scintillation counting method relative to control; procedure, shortened: as §3
[10] = target: Testis-specific serine/threonine-protein kinase 3 (Homo sapiens) (UniProt Q96PN8); assay: Inhibition of recombinant human full length TSSK3 at 1 uM using AMARAASAAALARRR as substrate incubated for 40 mins in presence of [gamma-33P]-ATP by scintillation counting method relative to control
Procedure, shortened: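 Single-point inhibition at 1 uM measured in a commercial kinase profiling panel (KinaseProfiler); each value is the mean of two independent experiments.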

[11] = target: Serine/threonine-protein kinase TAO2 (Homo sapiens) (UniProt Q9UL54); assay: Inhibition of recombinant human TAO2 (1 to 320 residues) at 1 uM using myelin basic protein as substrate incubated for 40 mins in presence of [gamma-33P]-ATP by scintillation counting method relative to control; procedure, shortened: as §3
[12] = target: Serine/threonine-protein kinase TBK1 (Homo sapiens) (UniProt Q9UHD2); assay: Inhibition of recombinant human full length TBK1 at 1 uM using KRRRALS(p)VASLPGL as substrate incubated for 40 mins in presence of [gamma-33P]-ATP by scintillation counting method relative to control
[13] = target: Serine/threonine-protein kinase WNK3 (Homo sapiens) (UniProt Q9BYP7); assay: Inhibition of recombinant human WNK3 (1 to 434 residues) at 1 uM using myelin basic protein as substrate incubated for 40 mins in presence of [gamma-33P]-ATP by scintillation counting method relative to control
[14] = target: PI3K p110 beta/p85 alpha (Homo sapiens) (UniProt P27986+P42338); assay: Inhibition of recombinant human full length PI3K p110beta/p85alpha at 1 uM using phosphatidylinositol-4, 5-bisphosphate as substrate incubated for 40 mins in presence of [gamma-33P]-ATP by scintillation counting method relative to control; assay type: protein-complex assay
[15] = Toxicity in NOD/SCID BALB/c mouse xenografted with human SiHa cells assessed as effect on blood parameter by measuring RDW at 40 mg/kg, po administered once two days for 4 times by hematology analyzer; assay type: organism-based; details: in vivo
[16] = Toxicity in BALB/c mouse assessed as effect on blood parameter by measuring monocytes content at 40 mg/kg, po administered once two days for 4 times by hematology analyzer; details: in vivo

Sequence of Serine/threonine-protein kinase Chk2 (Homo sapiens) (O96017 whole entry): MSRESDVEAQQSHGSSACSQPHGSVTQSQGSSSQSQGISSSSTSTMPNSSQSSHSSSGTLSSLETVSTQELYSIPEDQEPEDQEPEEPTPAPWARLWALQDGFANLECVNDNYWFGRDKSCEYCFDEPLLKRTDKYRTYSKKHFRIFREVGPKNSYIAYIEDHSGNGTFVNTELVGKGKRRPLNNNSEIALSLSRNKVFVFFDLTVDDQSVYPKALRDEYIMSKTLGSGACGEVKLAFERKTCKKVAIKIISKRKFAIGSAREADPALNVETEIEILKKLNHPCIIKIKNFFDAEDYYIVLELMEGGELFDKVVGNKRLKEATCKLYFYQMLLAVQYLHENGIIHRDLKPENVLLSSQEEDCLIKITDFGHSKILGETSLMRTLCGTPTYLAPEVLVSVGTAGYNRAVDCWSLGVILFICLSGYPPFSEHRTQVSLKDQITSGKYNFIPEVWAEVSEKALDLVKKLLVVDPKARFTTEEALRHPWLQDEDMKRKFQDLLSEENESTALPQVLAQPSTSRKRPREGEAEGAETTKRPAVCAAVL
Sequence of Ribosomal protein S6 kinase beta-1 (Homo sapiens) (P23443 whole entry, looked up, the tested form may be a part): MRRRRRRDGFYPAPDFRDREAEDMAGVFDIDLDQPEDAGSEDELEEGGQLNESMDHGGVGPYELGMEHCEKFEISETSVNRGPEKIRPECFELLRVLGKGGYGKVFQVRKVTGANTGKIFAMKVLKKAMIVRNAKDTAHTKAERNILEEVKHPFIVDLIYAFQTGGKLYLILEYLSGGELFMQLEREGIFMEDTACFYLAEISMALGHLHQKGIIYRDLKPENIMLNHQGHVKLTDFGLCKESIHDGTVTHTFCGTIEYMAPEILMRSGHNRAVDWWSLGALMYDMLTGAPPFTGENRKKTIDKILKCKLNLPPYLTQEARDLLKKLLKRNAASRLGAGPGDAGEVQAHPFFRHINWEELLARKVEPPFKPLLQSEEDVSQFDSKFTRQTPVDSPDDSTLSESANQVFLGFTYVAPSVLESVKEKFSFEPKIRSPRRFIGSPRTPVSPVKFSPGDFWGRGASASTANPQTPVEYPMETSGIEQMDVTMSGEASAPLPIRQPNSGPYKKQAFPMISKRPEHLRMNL
Sequence of Mitogen-activated protein kinase kinase kinase 3 (Homo sapiens) (Q99759 whole entry, the tested form may be a part): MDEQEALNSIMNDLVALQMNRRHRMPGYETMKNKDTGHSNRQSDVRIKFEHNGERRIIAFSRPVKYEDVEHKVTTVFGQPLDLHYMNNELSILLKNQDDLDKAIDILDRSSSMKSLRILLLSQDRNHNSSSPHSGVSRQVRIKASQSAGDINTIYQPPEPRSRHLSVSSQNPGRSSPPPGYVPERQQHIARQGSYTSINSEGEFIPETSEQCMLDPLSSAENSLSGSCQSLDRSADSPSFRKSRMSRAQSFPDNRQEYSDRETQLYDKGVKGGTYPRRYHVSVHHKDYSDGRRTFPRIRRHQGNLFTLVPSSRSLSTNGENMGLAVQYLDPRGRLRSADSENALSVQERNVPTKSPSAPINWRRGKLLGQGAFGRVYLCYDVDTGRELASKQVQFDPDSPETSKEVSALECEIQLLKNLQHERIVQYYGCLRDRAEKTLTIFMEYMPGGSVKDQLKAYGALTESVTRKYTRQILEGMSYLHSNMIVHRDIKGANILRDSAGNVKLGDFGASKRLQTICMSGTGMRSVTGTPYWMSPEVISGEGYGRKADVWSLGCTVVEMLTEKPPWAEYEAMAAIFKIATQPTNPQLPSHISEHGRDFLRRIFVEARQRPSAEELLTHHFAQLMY
Sequence of Ribosomal protein S6 kinase alpha-1 (Homo sapiens) (Q15418 whole entry): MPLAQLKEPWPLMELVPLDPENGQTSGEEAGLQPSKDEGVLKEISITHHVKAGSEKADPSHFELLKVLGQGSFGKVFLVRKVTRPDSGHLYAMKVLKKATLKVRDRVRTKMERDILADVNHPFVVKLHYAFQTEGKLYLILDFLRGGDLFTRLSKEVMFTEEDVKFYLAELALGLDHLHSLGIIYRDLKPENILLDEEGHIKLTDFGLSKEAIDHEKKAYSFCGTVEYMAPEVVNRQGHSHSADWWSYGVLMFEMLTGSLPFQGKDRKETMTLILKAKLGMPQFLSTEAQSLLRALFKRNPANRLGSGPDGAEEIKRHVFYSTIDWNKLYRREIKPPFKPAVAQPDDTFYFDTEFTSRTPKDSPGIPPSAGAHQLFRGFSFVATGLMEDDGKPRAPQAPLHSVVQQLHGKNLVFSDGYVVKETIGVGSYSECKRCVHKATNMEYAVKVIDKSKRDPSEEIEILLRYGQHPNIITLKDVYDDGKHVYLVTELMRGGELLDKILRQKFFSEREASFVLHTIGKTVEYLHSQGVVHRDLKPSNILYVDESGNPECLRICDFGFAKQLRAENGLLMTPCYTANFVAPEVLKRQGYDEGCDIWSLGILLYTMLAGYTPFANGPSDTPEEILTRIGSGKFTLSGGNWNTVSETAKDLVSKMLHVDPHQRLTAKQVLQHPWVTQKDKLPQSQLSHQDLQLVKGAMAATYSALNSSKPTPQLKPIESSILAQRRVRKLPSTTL
Sequence of PI3K p110 beta/p85 alpha (Homo sapiens) (P27986 2-724 limits assumed): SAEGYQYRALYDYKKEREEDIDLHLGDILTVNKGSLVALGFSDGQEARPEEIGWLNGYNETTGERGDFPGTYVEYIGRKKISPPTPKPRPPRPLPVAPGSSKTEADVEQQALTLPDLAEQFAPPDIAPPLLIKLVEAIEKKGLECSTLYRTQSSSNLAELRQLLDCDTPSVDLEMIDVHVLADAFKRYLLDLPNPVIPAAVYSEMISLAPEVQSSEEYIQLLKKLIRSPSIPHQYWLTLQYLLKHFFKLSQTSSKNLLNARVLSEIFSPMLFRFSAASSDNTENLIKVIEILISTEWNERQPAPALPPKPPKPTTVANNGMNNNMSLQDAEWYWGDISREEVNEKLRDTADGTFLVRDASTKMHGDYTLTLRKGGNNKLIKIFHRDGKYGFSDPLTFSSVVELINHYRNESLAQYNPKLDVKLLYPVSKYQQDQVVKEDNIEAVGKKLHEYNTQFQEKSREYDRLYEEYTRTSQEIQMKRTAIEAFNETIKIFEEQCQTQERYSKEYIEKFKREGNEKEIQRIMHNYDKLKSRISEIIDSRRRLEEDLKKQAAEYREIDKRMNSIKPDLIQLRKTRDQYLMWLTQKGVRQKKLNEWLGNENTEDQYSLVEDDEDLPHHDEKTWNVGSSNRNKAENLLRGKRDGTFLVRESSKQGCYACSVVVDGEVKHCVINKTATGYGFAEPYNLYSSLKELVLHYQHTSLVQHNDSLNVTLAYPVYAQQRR
Sequence of PI3K p110 beta/p85 alpha (Homo sapiens) (P42338 whole entry partner): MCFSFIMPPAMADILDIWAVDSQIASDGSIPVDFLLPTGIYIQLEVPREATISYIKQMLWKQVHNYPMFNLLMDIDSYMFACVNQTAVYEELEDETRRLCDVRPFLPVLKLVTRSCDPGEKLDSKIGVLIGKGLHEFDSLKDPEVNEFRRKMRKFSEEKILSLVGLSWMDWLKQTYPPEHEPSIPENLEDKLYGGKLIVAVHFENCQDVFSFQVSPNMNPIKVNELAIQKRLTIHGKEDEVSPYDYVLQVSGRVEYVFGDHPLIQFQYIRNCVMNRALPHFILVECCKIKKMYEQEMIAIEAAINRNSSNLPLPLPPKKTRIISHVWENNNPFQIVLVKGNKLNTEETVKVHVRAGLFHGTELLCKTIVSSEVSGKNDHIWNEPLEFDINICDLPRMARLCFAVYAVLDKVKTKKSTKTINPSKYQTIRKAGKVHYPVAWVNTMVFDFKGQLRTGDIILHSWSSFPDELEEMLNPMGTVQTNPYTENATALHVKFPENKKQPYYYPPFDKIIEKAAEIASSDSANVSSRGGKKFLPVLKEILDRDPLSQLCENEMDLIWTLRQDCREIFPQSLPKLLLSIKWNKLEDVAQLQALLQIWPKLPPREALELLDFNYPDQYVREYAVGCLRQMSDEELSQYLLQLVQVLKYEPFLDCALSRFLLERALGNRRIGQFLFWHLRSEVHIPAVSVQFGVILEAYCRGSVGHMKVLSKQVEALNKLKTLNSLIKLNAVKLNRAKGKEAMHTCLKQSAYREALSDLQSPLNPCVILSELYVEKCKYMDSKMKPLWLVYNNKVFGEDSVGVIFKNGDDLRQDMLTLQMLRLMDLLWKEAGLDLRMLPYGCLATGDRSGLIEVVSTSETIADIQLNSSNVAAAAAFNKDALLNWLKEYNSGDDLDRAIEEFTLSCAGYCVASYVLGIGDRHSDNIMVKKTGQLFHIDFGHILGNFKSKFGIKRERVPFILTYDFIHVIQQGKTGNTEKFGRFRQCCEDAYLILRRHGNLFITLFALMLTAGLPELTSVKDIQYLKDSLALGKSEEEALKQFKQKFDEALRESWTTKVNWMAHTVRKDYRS
Sequence of Calcium/calmodulin-dependent protein kinase type 1 (Homo sapiens) (Q14012 whole entry, looked up): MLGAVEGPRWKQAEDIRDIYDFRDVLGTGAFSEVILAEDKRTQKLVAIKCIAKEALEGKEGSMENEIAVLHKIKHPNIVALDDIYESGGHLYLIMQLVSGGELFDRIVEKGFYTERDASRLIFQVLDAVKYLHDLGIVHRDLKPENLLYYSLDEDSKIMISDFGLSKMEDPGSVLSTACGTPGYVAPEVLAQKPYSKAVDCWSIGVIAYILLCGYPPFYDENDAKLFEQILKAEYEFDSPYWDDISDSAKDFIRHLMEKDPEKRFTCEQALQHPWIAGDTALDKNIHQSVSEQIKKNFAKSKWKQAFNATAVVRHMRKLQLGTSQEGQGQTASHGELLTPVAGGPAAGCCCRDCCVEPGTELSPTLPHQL
Sequence of Protein-tyrosine kinase 6 (Homo sapiens) (Q13882 whole entry, looked up): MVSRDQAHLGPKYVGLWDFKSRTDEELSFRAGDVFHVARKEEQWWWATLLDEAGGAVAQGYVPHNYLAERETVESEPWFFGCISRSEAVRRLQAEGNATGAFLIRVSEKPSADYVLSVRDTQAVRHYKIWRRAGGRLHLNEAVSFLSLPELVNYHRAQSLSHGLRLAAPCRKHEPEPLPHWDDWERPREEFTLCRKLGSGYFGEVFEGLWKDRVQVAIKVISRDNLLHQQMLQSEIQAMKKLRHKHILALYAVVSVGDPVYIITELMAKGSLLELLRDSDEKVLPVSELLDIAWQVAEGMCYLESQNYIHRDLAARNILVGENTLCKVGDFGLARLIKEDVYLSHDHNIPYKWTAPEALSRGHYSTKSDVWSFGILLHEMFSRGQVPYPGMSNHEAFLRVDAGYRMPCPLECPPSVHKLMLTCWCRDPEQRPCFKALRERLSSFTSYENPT

| SMILES | Activity (MDA-MB-231) | inhibition (T47D) | Activity (HeLa) | Activity (SiHa) | inhibition [1] | inhibition [2] | inhibition [3] | inhibition [4] | inhibition [5] | inhibition [6] | inhibition [7] | inhibition [8] | inhibition [9] | inhibition [10] | inhibition [11] | inhibition [12] | inhibition [13] | inhibition [14] | Activity [15] | Activity [16] |
| --- | --- | --- | --- | --- | --- | --- | --- | --- | --- | --- | --- | --- | --- | --- | --- | --- | --- | --- | --- | --- |
| COc1cc2nccc(Oc3ccc(NC(=O)C4(C(=O)Nc5ccc(F)cc5)CC4)cc3)c2cc1OC [CABOZANTINIB] | Active |  |  |  |  |  |  |  |  |  |  |  |  |  |  |  |  |  |  |  |
| Cc1ccc(NC(=O)C2(C(=O)Nc3ccc(Nc4ncc(F)c(-c5cc(F)c6nc(C)n(C(C)C)c6c5)n4)cc3)CC2)cc1 |  | Active | Active | Active | 22% | 0% | 22% | 10% | 78% | 63% | 0% | 48% | 0% | 0% | 0% | 9% | 17% | 12% | Non-Toxic | Non-Toxic |
